High-throughput results deposited in PubChem by several laboratories.
The list is not random: actives were taken first. Their share in the collection is about 0.74%.
RGS4-Gao reg = human RGS4-Galphao interaction regulation | P09471 | Multiplexed bead flow cytometry, RGS4-Galphao binding; actives lie on both sides | binding response (% of control), % at 10 µM | actives 0.33% (n = 220,000); in the data active = binding response below about 49% or above about 150%; inactive = in between;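 also: fluorescent Galphao activated with aluminum fluoride binding bead-coupled RGS4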
Target sequence (P09471 whole entry, looked up): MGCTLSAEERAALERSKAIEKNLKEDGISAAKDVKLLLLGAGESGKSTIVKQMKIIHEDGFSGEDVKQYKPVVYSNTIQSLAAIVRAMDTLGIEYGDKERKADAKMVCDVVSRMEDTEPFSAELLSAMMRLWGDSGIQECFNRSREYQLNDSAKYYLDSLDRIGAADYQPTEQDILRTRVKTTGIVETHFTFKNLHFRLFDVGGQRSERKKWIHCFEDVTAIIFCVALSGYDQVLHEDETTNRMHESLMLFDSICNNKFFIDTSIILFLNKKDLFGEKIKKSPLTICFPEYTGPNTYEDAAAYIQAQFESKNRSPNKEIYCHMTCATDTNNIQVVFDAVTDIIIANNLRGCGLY
RGS8-Gao reg = human RGS8-Galphao interaction regulation; P09471; multiplexed bead flow cytometry, RGS8-Galphao binding; actives lie on both sides; response (percent of control binding), % at 10 µM; actives 0.34% (n = 220,000); in the data active = response below about 60% or above about 140%; inactive = in between;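 also: Galphao activated as the GDP aluminium fluoride complex binding bead-coupled RGS8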
RGS7-Gao reg = human RGS7-Galphao interaction regulation | P09471 | Multiplexed bead flow cytometry, RGS7-Galphao binding; actives lie on both sides | binding response (% of control), % at 10 µM | actives 0.35% (n = 220,000); in the data active = binding response below about 49% or above about 150%; inconclusive = no clear call, values can overlap the other calls; inactive = in between;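 also: fluorescent Galphao held in activated GDP-AlF4 state binding bead-coupled RGS7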
Calb biofilm kill = mixtures killing C. albicans biofilm. C. albicans biofilm persisters + clotrimazole, fluorescence viability; primary screen in compound mixtures of four per well. inhibition, % at 7.6 µM. actives 0.02% (n = 120,000). AID 1242;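 active = inhibition above 30.3% in the primary screen of four-compound pools, then above 30% when the compound was retested; inconclusive = passed the primary limit but could not be retested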;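 also: compounds exposed to preformed 24 h biofilms for 48 h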
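Incubation: 24 h biofilm formation, then 48 h compound exposure, 37 °C | Material: C. albicans biofilms | Buffer or medium: RPMI/MOPS medium, pH 7.0 | Measured by: 2-h Alamar Blue fluorescence, 535/590 nm excitation/emission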
RGS16-Gao = modulates binding between human RGS16 and Galphao. O15492+P09471. bead-based flow cytometry RGS16-Galphao binding, fluorescence; actives lie on both sides. binding response (% of control), % at 10 µM. actives 0.38% (n = 220,000). AID 1441;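 also: Galphao activated by GDP with aluminum fluoride before binding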
RGS4-Gao HTS = regulators of human RGS4-Galphao interaction; shares compounds with RGS16-Gao; multiplexed bead flow cytometry, RGS–Galpha-o binding; RGS4–Galpha-o binding response, % at 10 µM; actives 99% (n = 1,600); AID 1504;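 also: fluorescently labeled Galpha-o bound to GDP with aluminium fluoride binding biotinylated RGS beads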
Biotin-avidin = counter-screen: compounds disrupting biotin binding to avidin beads | shares compounds with RGS16-Gao | streptavidin beads, fluorescein-biotin binding, flow cytometry | inhibition, % at 10 µM | 1,700 tested, under 10 active | AID 1783;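 active = inhibition above 50%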;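 also: median green fluorescence of gated singlet beads compared with DMSO control wells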
RGS8-Gao confirm = confirmation of regulators of human RGS8-Galphao interaction; bead-based flow cytometry RGS8-Galphao binding, fluorescence; actives lie on both sides; binding response (% of control), % at 10 µM; actives 3% (n = 1,700); shares compounds with RGS16-Gao; in the data active = binding response below about 72% or above about 130%; inactive = in between;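 also: Galphao activated as GDP AlF4 complex before binding bead RGS8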
RGS7-Gao confirm = confirmation of regulators of human RGS7-Galphao interaction | shares compounds with RGS16-Gao | bead-based flow cytometry RGS7-Galphao binding; actives lie on both sides | response (percent of control binding), % at 10 µM | actives 7.8% (n = 1,700); in the data active = response below about 75% or above about 130%; inactive = in between;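 also: fluorescent Galphao activated with GDP and aluminum fluoride binding bead-coupled RGS7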
RGS16-Gao conf = confirmation of regulators of human RGS16-Galphao interaction; shares compounds with RGS16-Gao; bead-based flow cytometry, RGS16-Galphao binding; actives lie on both sides; actives 4% (n = 1,700); AID 1838; response (% of control binding), % at 10 µM; in the data active = response below about 74% or above about 130%; inactive = in between;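 also: Galphao activated as the GDP aluminium fluoride complex binding bead-coupled RGS16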
RGS4-Gao single = confirmation of regulators of human RGS4-Galphao interaction; actives 4% (n = 1,700); binding response (% of control), % at 10 µM; shares compounds with RGS16-Gao; RGS4-Galphao binding, multiplexed bead flow cytometry; actives lie on both sides; in the data active = binding response below about 74% or above about 130%; inactive = in between
RGS19-Gao single = RGS19-Galphao interaction regulation, single point confirmation; response (percent of control binding), % at 10 µM; AID 1841; actives 5% (n = 1,700); bead-based flow cytometry RGS19-Galphao binding; actives lie on both sides; shares compounds with RGS16-Gao; in the data active = response below about 50% or above about 160%; inactive = in between
Target sequence (P09471 whole entry, looked up): as above
Target sequence (P49795 whole entry, looked up): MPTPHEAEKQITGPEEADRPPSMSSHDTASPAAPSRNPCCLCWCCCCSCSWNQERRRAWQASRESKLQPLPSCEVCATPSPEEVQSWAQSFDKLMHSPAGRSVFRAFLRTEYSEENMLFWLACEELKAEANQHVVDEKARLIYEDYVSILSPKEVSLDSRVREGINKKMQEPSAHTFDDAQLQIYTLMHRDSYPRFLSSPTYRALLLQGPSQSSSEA
Large screens that a line does not name were inactive (follow-up assays come after a bar, where shown); [ ] = dose if it differs, or a comment. Unless noted, no rule for the calls is given here.

Cc1cc(NC(=O)Nc2cc(F)ccc2F)no1	RGS7-Gao reg inconclusive
O=C1c2cccc3c([N+](=O)[O-])ccc(c23)C(=O)N1CCc1ccccn1	RGS7-Gao reg inconclusive
C=CCn1c(CNC(=O)c2ccccc2F)nnc1SCc1nc2ccccc2c(=O)[nH]1	none (no result: RGS4-Gao reg, RGS8-Gao reg, RGS7-Gao reg, RGS16-Gao) | Biotin-avidin inactive | RGS8-Gao confirm inactive | RGS7-Gao confirm inactive | RGS16-Gao conf inactive | RGS4-Gao single inactive | RGS19-Gao single inactive
O=S(=O)(CCc1ccccc1)N1CCOCC1	RGS4-Gao reg 48.0 (no result: Calb biofilm kill) | Biotin-avidin inactive | RGS8-Gao confirm inactive | RGS7-Gao confirm inactive | RGS16-Gao conf inactive | RGS4-Gao single inactive | RGS19-Gao single inactive
CC(NC(N)=O)C(=O)Nc1ccc(Cl)c(S(=O)(=O)Nc2ccc(Br)cc2)c1 (stereo not drawn)	none
COC(=O)c1cc(NC(=O)CN2C(=O)CSC2=O)ccc1Cl	none (no result: Calb biofilm kill)
CCc1nnc(NC(=O)CCc2ccc(C)o2)s1	RGS4-Gao reg 169.8[activator], RGS8-Gao reg 151.1[activator], RGS7-Gao reg 158.4[activator] (no result: Calb biofilm kill) | Biotin-avidin inactive | RGS8-Gao confirm inactive | RGS7-Gao confirm inactive | RGS16-Gao conf inactive | RGS4-Gao single inactive | RGS19-Gao single inactive
CCc1ccc(C(=O)c2cnc3ccc(OC)cc3c2N2CCN(CC)CC2)cc1	none
O=C(O)/C=C/c1ccc(S(=O)(=O)NCc2cccnc2)cc1	RGS7-Gao reg inconclusive
COc1ccc(CN2CCC(C(=O)N3CCN(c4ccccc4F)CC3)CC2)cc1OC	RGS8-Gao reg 141[activator] (no result: Calb biofilm kill) | RGS4-Gao HTS 135
Cc1cc(=S)cc(C)n1CCO	RGS8-Gao reg 53 | RGS4-Gao HTS 100 | Biotin-avidin inactive | RGS8-Gao confirm inactive | RGS7-Gao confirm inactive | RGS16-Gao conf inactive | RGS4-Gao single inactive | RGS19-Gao single inactive
CC(=O)c1sccc1NC(=O)c1ccccc1C(=O)O	RGS7-Gao reg inconclusive
CC(C(=O)N1CCN=C1c1ccccc1)N1C(=O)c2ccccc2C1=O (stereo not drawn)	RGS7-Gao reg inconclusive
CC(C)c1ccc(OCc2ccc(C(=O)NN3CCN(C)CC3)o2)cc1	none
CN(c1ccccc1)S(=O)(=O)c1cccc(C(=O)Nc2ccc3c(c2)CCC3)c1	RGS16-Gao 18.5 | RGS4-Gao HTS 101.8 | Biotin-avidin inactive | RGS8-Gao confirm inactive | RGS7-Gao confirm inactive | RGS16-Gao conf inactive | RGS4-Gao single inactive | RGS19-Gao single inactive
S=C(NCc1ccco1)Nc1ccc(Oc2ccc(Cl)cc2)cc1	RGS4-Gao reg -37, RGS8-Gao reg 14, RGS7-Gao reg inconclusive, RGS16-Gao -20 | Biotin-avidin inactive | RGS8-Gao confirm inactive | RGS7-Gao confirm inactive | RGS16-Gao conf inactive | RGS4-Gao single inactive | RGS19-Gao single inactive
COc1ccc2c(C)cc(SCc3c(C)noc3C)nc2c1	RGS8-Gao reg 154[activator] (no result: Calb biofilm kill) | RGS4-Gao HTS 114
CNC(=O)CN(C)S(=O)(=O)c1ccc(OC)c(Cl)c1	RGS4-Gao reg 25, RGS8-Gao reg 16, RGS7-Gao reg 19, RGS16-Gao 17 (no result: Calb biofilm kill) | Biotin-avidin inactive | RGS8-Gao confirm inactive | RGS7-Gao confirm inactive | RGS16-Gao conf inactive | RGS4-Gao single inactive | RGS19-Gao single inactive
O=C(O)CSc1c(-c2ccccc2)[nH]c2ccccc12	RGS16-Gao -3.1 | RGS4-Gao HTS 77 | Biotin-avidin inactive | RGS8-Gao confirm inactive | RGS7-Gao confirm inactive | RGS16-Gao conf inactive | RGS4-Gao single inactive | RGS19-Gao single inactive
C=CCN1C(=O)C(CC(=O)Nc2ccc(OCCC)cc2)N(CCCN2CCN(Cc3ccccc3)CC2)C1=S (stereo not drawn)	none
CC(C)(C)c1ccc(NC(=O)COC(=O)C2=COCCO2)cc1	RGS16-Gao -183.3 (no result: Calb biofilm kill) | RGS4-Gao HTS 116.8 | Biotin-avidin inactive | RGS8-Gao confirm inactive | RGS7-Gao confirm 59.7 | RGS16-Gao conf inactive | RGS4-Gao single 73.4 | RGS19-Gao single inactive
Cc1onc(-c2ccccc2)c1C(=O)N=C(N)c1ccc(C(F)(F)F)cc1	RGS7-Gao reg inconclusive
CN(C)CCNC(=O)c1ccc2c(c1)N(Cc1ccc(F)cc1)CCS2	RGS4-Gao reg 44.3, RGS8-Gao reg 60.0 (no result: Calb biofilm kill) | Biotin-avidin inactive | RGS8-Gao confirm inactive | RGS7-Gao confirm inactive | RGS16-Gao conf inactive | RGS4-Gao single inactive | RGS19-Gao single inactive
CC1CCc2c(sc(NC(=O)COC(=O)c3ccccc3NCc3ccco3)c2C#N)C1 (stereo not drawn)	RGS4-Gao reg -5.5, RGS8-Gao reg 4.6, RGS7-Gao reg -2.0 (no result: Calb biofilm kill) | Biotin-avidin inactive | RGS8-Gao confirm inactive | RGS7-Gao confirm inactive | RGS16-Gao conf inactive | RGS4-Gao single inactive | RGS19-Gao single inactive
CCOc1ccc2ncc(C(=O)c3ccc(OC)cc3)c(N3CCN(CC)CC3)c2c1	RGS4-Gao reg 359.0[activator], RGS7-Gao reg 308.6[activator], RGS16-Gao 284.5[activator] | Biotin-avidin inactive | RGS8-Gao confirm inactive | RGS7-Gao confirm inactive | RGS16-Gao conf inactive | RGS4-Gao single inactive | RGS19-Gao single inactive
Cc1ccccc1NC(=S)NCc1cccn1C	RGS16-Gao 178[activator] | RGS4-Gao HTS 97 | Biotin-avidin inactive | RGS8-Gao confirm inactive | RGS7-Gao confirm inactive | RGS16-Gao conf inactive | RGS4-Gao single inactive | RGS19-Gao single inactive
COc1cccc(Cn2c(C3CC3)nc3ccc(NC(=O)c4ccco4)cc3c2=O)c1	RGS7-Gao reg 579[activator] (no result: Calb biofilm kill) | RGS4-Gao HTS 77 | Biotin-avidin inactive | RGS8-Gao confirm inactive | RGS7-Gao confirm inactive | RGS16-Gao conf inactive | RGS4-Gao single inactive | RGS19-Gao single inactive
CC(C)Cn1c(N)c(C(=O)COC(=O)CCc2nc3ccccc3s2)c(=O)n(C)c1=O	none
CN(C)C(CNC(=S)Nc1ccc(F)cc1)c1cccnc1 (stereo not drawn)	none
